Screens (PubChem BioAssay)
Shown are actives, neighbours in structure and some others; about 2.4% of the full set was active somewhere.
TbMetRS inhib – Trypanosoma brucei MetRS inhibition; purified T. brucei MetRS, ATP depletion, Kinase-Glo luminescence; 360,000 compounds, 0.4% hits; AID 624268; inhibition, % at 11.9 µM;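 active = inhibition above a per-plate cutoff of the control wells' mean inhibition plus 3 SD, cut at about 5.5% in these data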;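 note: 0% = DMSO wells median and 100% = median of wells with control inhibitor compound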
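assay system = parasite MetRS enzyme | timing = 15 min preincubation, 2 h reaction, all 25 °C | evaluation = percent inhibition relative to median high and low control wells | medium = HEPES buffer containing pyrophosphatase, BSA, spermine, DTT | compound = single dose, 11.9 µM final nominal, 0.9% final DMSO | detection = Kinase-Glo luminescence, ATP depletion format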
PREPL inhibitor – inhibitors of human prolyl oligopeptidase-like enzyme PREPL; AID 2751; recombinant PREPL, fluorescence polarization activity-based probe; 320,000 compounds, 0.68% hits; Q4J6C6; inhibition, % at 5.96 µM; in the data active = inhibition above about 43%;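 note: 0% = enzyme with DMSO and 100% = wells lacking enzyme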
Rpn11 inh – blocks the human proteasome subunit Rpn11; human 26S proteasome, Ub4-pepOG fluorescence polarization; 20S core pre-blocked with epoxomicin; inhibition, % at 20 µM; 360,000 compounds, 0.59% hits;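 active = inhibition at 20 µM, scaled to each plate's controls, above about 33%, limit read from the data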
Target sequence (O00487 whole entry, looked up): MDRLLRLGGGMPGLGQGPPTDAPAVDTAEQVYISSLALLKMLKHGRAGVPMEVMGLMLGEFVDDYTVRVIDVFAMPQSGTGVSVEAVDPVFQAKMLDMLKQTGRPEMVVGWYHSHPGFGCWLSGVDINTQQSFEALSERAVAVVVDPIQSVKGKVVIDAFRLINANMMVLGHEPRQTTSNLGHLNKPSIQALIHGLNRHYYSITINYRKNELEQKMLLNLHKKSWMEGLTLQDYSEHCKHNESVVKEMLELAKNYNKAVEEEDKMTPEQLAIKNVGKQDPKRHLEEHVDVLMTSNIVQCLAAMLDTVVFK
CSN deneddyl inh – blocks human CSN-mediated cullin deneddylation | Purified CSN, SCF-Nedd8-OG deneddylation, fluorescence polarization | inhibition, % at 12.5 µM | 360,000 compounds, 0.38% hits | AID 651999;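 active = pattern-corrected inhibition above about 35%, with an unprinted fluorescence ratio check between 0.5 and 1.5, limit read from the data, passing the limit was not always enough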;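 note: 0% = enzyme with substrate and 100% = substrate without enzyme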
Target sequence (Q92905 whole entry, looked up, one chain of several): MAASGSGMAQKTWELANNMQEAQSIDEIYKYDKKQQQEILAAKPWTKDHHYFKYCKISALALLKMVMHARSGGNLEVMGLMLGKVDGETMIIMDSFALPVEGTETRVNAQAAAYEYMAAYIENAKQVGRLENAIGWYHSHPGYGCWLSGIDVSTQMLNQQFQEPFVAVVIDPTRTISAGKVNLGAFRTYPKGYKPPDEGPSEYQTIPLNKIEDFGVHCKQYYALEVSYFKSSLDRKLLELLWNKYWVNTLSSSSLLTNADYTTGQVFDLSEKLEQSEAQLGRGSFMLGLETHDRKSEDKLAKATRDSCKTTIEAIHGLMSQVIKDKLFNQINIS
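Material: human Csn5 produced in HEK293T cells; Input: enzyme 0.24 nM; Reagent: SCFSkp2-Nedd8OG substrate at 10 nM final; Dosing: 12.5 µM compound; Incubation: 90 min reaction at room temperature; Detection: fluorescence polarization of the substrate; Evaluation: % inhibition of substrate cleavage by Csn5; Control set: substrate-only high control, full reaction low control.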
Neddyl block – blocks human cullin neddylation. P61081+Q13564. TR-FRET cullin neddylation, biochemical. inhibition, % at 25 µM. 360,000 compounds, 0.58% hits; in the data active = inhibition above about 36%
HNF4A DNA FP – change in binding of human HNF4 alpha to DNA. P41235. HNF4a-FITC DNA binding, fluorescence polarization, 1 h. activity change, % at 10 µM. 360,000 compounds, 0.3% hits; in the data active = activity change above about 30%, passing the limit was not always enough
* = called active by the depositor.

How did CC(C)C(=O)N1CCC1(C)C(=O)Nc1cc(-c2ccccc2)nn1C (centres undefined) do in these assays?
TbMetRS inhib: 0; Rpn11 inh: 5; CSN deneddyl inh: -3; Neddyl block: -1; HNF4A DNA FP: 0

Results for C/C(=N/NC(=O)CN1CCN(Cc2ccccc2Cl)CC1)c1cccs1 ?
TbMetRS inhib: 0; PREPL inhibitor: -8; Rpn11 inh: 0; CSN deneddyl inh: -1; Neddyl block: -4; HNF4A DNA FP: 1

Results for O=C(Nc1cc(Cl)ccc1Cl)c1cc(-c2ccco2)on1 ?
TbMetRS inhib: 0; PREPL inhibitor: -1; Rpn11 inh: 17; CSN deneddyl inh: 5; Neddyl block: 9; HNF4A DNA FP: 11

Results for CNc1cnc(-c2ccc(F)c(F)c2F)cn1 ?
TbMetRS inhib: 0; Rpn11 inh: -5; CSN deneddyl inh: 2; HNF4A DNA FP: -4

What do the screens show for `CCOC(=O)C1=C(O)/C(=C/c2ccc(-c3ccccc3C(=O)O)o2)SC1=Nc1ccc(C)cc1`?
TbMetRS inhib: -1; CSN deneddyl inh: 50*; Neddyl block: 18; HNF4A DNA FP: 58*

What do the screens show for `CC1=C(C(=O)N2CCCCCC2)CC(CC(=O)NC2CCCCC2)C(=O)N1Cc1ccc(F)cc1` (centres undefined)?
TbMetRS inhib: 0; CSN deneddyl inh: -2; Neddyl block: 5; HNF4A DNA FP: 0

What do the screens show for `Cn1c(/N=C(\N)c2ccccc2)nc2ccccc21`?
TbMetRS inhib: 0; Rpn11 inh: -18; CSN deneddyl inh: -3; Neddyl block: 8; HNF4A DNA FP: 0

How did Nc1nc(CN2CCC(Cc3ccccc3)CC2)nc(Nc2ccccc2)n1 do in these assays?
TbMetRS inhib: 0; PREPL inhibitor: 8; Rpn11 inh: 7; CSN deneddyl inh: 0; Neddyl block: -6; HNF4A DNA FP: 54*

Results for Cc1ccc(C(C(=O)NC2CCCC2)N(Cc2ccc3c(c2)OCO3)C(=O)c2snc(C(N)=O)c2N)cc1 (centres undefined) ?
TbMetRS inhib: -1; PREPL inhibitor: -2; Rpn11 inh: 9; CSN deneddyl inh: -5; Neddyl block: 19; HNF4A DNA FP: -1

How did Cc1cccc(NC(=O)c2cc(-c3cc(C)cc(C)c3O)n[nH]2)c1 do in these assays?
TbMetRS inhib: 4; PREPL inhibitor: 4; Rpn11 inh: 2; CSN deneddyl inh: 2; Neddyl block: 8; HNF4A DNA FP: 31*

What do the screens show for `CCN(CC(=O)NC1CCS(=O)(=O)C1)c1ccc([N+](=O)[O-])cc1C#N` (centres undefined)?
TbMetRS inhib: 0; PREPL inhibitor: 7; Rpn11 inh: 3; CSN deneddyl inh: 0; Neddyl block: -37; HNF4A DNA FP: 3

What do the screens show for `COc1cc(/C=C2\CCC(C)C3=C(c4cc(OC)c(OC)c(OC)c4)C(C#N)=C(N)OC32)cc(OC)c1OC` (centres undefined)?
TbMetRS inhib: 0; CSN deneddyl inh: 75; Neddyl block: 18; HNF4A DNA FP: 78*

Results for CCN(CC)c1ccc(NC2CC(=O)N(CCc3ccc(OC)cc3)C2=O)cc1 (centres undefined) ?
TbMetRS inhib: 0; PREPL inhibitor: 15; CSN deneddyl inh: 51*; Neddyl block: -2; HNF4A DNA FP: 57*

Results for Nc1ccn([C@@H]2O[C@H](CNCc3ccc(C#CCCO)cc3)[C@@H](O)[C@H]2O)c(=O)n1 ?
TbMetRS inhib: 0; Rpn11 inh: -1; CSN deneddyl inh: 45*; Neddyl block: -2; HNF4A DNA FP: -2

How did O=C(CN1CCCN(S(=O)(=O)c2ccc(F)cc2)CC1)Nc1c(Cl)cccc1Cl do in these assays?
TbMetRS inhib: 0; PREPL inhibitor: -3; Rpn11 inh: -5; CSN deneddyl inh: 109*; Neddyl block: -5; HNF4A DNA FP: 2

How did COc1cc(OC)c(OC)cc1/C=C1\CC(C)C/C(=C\c2cc(OC)c(OC)cc2OC)C1=O (centres undefined) do in these assays?
TbMetRS inhib: 0; PREPL inhibitor: 19; CSN deneddyl inh: 31; Neddyl block: 12; HNF4A DNA FP: 58*

Results for Cn1cc(C(=O)NCCN2CCN(c3cccc(Cl)c3)CC2)c2c3ccccc3n(C)c2c1=O ?
TbMetRS inhib: 0; PREPL inhibitor: 46*; Rpn11 inh: 12; CSN deneddyl inh: 0; Neddyl block: 26; HNF4A DNA FP: -3

What do the screens show for `CCN(CC)CCNc1ccc(CO)c2oc3ccccc3c(=O)c12`?
TbMetRS inhib: 0; Rpn11 inh: 8; CSN deneddyl inh: -3; Neddyl block: -7; HNF4A DNA FP: 0

Results for Cc1cc(NC(=O)CSc2ccc3nnc(-c4ccccn4)n3n2)no1 ?
TbMetRS inhib: 0; PREPL inhibitor: 4; Rpn11 inh: 6; CSN deneddyl inh: 1; Neddyl block: 41*; HNF4A DNA FP: -2

What do the screens show for `C=CCn1c(=O)/c(=C/c2ccc(O)cc2)s/c1=C(/C#N)c1nnc2n1CCCCC2`?
TbMetRS inhib: 0; PREPL inhibitor: 1; CSN deneddyl inh: 97*; Neddyl block: -40; HNF4A DNA FP: 80*

Results for CCN1CCc2nc(NC(=O)CC(c3ccccc3)c3ccccc3)sc2C1 ?
TbMetRS inhib: -1; PREPL inhibitor: 5; Rpn11 inh: 30; CSN deneddyl inh: 5; Neddyl block: -33; HNF4A DNA FP: 5

Results for CC(=O)Nc1cc(-c2ccccc2)cn2c(-c3cccc(C(C)=O)c3)cnc12 ?
TbMetRS inhib: 0; Rpn11 inh: 9; CSN deneddyl inh: 2; Neddyl block: 0; HNF4A DNA FP: 5

How did CCCC(=O)N1CCCC1(C)C(=O)Nc1ccc(-n2cccc2)cc1 (centres undefined) do in these assays?
TbMetRS inhib: 0; Rpn11 inh: -4; CSN deneddyl inh: 5; Neddyl block: -4; HNF4A DNA FP: 1

Results for O=C(/C=C/c1cn(-c2ccccc2)nc1-c1cccc(Cl)c1)N1CCN(c2ccccn2)CC1 ?
TbMetRS inhib: 0; PREPL inhibitor: -10; Rpn11 inh: 3; CSN deneddyl inh: 153*; Neddyl block: 28; HNF4A DNA FP: 2

Results for CC1=NN(c2ccccc2)C(=O)/C1=C\c1cn(CCC#N)nc1-c1ccc(Cl)cc1 ?
TbMetRS inhib: 0; PREPL inhibitor: 1; Rpn11 inh: 2; CSN deneddyl inh: 0; Neddyl block: 0; HNF4A DNA FP: 35*
